Measured values as given in ChEMBL document CHEMBL2384996 (J Med Chem, 2013).
Calls of active or inactive are those of the source. The calls are words filed in the database; no cut-off is given here.

Assays:
Oocyte [1] = experiment: Inhibition of Gloeobacter violaceus ligand-gated ion channel expressed in Xenopus laevis oocytes assessed as inhibition of MES buffer pH 5.5 -induced currents at 300 uM after 30 secs by voltage clamp technique; assay type: cell-based
Procedure, shortened: (§1)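 GLIC expressed in Xenopus oocytes, two-electrode voltage clamp. Current elicited by pH 5.5 MES buffer (100 mM NaCl, 3 mM KCl, 1 mM CaCl2, 1 mM MgCl2, 10 mM MES) for 30 sec to steady state. Compound then co-applied for 30 sec in the same pH 5.5 buffer, followed by washout with buffer alone. Oocytes held in Barth's medium after injection.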

[2] = Antagonist activity at Gloeobacter violaceus ligand-gated ion channel expressed in Xenopus oocytes assessed as inhibition of MES buffer pH 5.5 -induced currents after 30 secs by voltage clamp technique; assay type: cell-based; conditions: Oocyte; procedure, shortened: as §1
Oocyte [3] = experiment: Inhibition of Gloeobacter violaceus ligand-gated ion channel expressed in Xenopus laevis oocytes assessed as inhibition of MES buffer pH 5.5 -induced currents at 100 uM after 30 secs by voltage clamp technique; assay type: cell-based
Procedure, shortened: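 GLIC-expressing oocytes kept in Barth's medium (88 mM NaCl, 1 mM KCl, 2.4 mM NaHCO3, 15 mM HEPES, 0.3 mM NaNO3, 0.7 mM CaCl2). Each cell was first given pH 5.5 buffer (100 mM NaCl, 3 mM KCl, 1 mM CaCl2, 1 mM MgCl2, 10 mM MES) for 30 sec. Compound was then co-applied in the same buffer for 30 sec, followed by washout. Mean ± sd, n ≥ 3 cells.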

Oocyte [4] = experiment: Inhibition of Gloeobacter violaceus ligand-gated ion channel expressed in Xenopus laevis oocytes assessed as inhibition of MES buffer pH 5.5 -induced currents at 1 mM after 30 secs by voltage clamp technique; assay type: cell-based; procedure, shortened: as §1
[5] = Dissociation constant, pKa of the compound; assay type: physicochemical
Oocyte [6] = experiment: Inhibition of Gloeobacter violaceus ligand-gated ion channel expressed in Xenopus laevis oocytes assessed as inhibition of buffer at pH 4 -induced currents at 100 uM after 30 secs by voltage clamp technique; assay type: cell-based
Gloeobacter violaceus [7] = experiment: Inhibition of Gloeobacter violaceus ligand-gated ion channel R77A mutant at 100 uM
Procedure, shortened: (§2)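 Alanine point mutants of GLIC expressed in Xenopus oocytes, voltage clamp. Compound co-applied with pH 5.5 buffer (100 mM NaCl, 3 mM KCl, 1 mM CaCl2, 1 mM MgCl2, 10 mM MES). Concentration-inhibition curves used for IC50; single-point inhibition taken at 100 μM, or at up to 1 mM. Mean ± sd, n ≥ 3 cells.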

[8] = Inhibition of Gloeobacter violaceus ligand-gated ion channel R105A mutant; procedure, shortened: as §2
Oocyte [9] = experiment: Selectivity ratio of IC50 for Gloeobacter violaceus ligand-gated ion channel R77A mutant to IC50 for wild-type Gloeobacter violaceus ligand-gated ion channel expressed in Xenopus oocytes; assay type: cell-based
Gloeobacter violaceus [10] = experiment: Inhibition of Gloeobacter violaceus ligand-gated ion channel R105A mutant at 100 uM; procedure, shortened: as §2
[11] = Inhibition of Gloeobacter violaceus ligand-gated ion channel E177A mutant; procedure, shortened: as §2
[12] = Inhibition of Gloeobacter violaceus ligand-gated ion channel E181A mutant; procedure, shortened: as §2
Oocyte [13] = experiment: Selectivity ratio of IC50 for Gloeobacter violaceus ligand-gated ion channel E177A mutant to IC50 for wild-type Gloeobacter violaceus ligand-gated ion channel expressed in Xenopus oocytes; assay type: cell-based
[14] = Inhibition of Gloeobacter violaceus ligand-gated ion channel R77A mutant; procedure, shortened: as §2
Oocyte [15] = experiment: Inhibition of Gloeobacter violaceus ligand-gated ion channel expressed in Xenopus laevis oocytes assessed as inhibition of MES buffer-induced currents at 1 mM at pH 5.5 measured after wash-out by voltage clamp technique; assay type: cell-based
Gloeobacter violaceus [16] = experiment: Inhibition of Gloeobacter violaceus ligand-gated ion channel E181A mutant at 100 uM; procedure, shortened: as §2
Gloeobacter violaceus [17] = experiment: Inhibition of Gloeobacter violaceus ligand-gated ion channel E177A mutant at 100 uM; procedure, shortened: as §2
Gloeobacter violaceus [18] = experiment: Inhibition of Gloeobacter violaceus ligand-gated ion channel R133A mutant at 1 mM; procedure, shortened: as §2
Oocyte [19] = experiment: Selectivity ratio of IC50 for Gloeobacter violaceus ligand-gated ion channel R105A mutant to IC50 for wild-type Gloeobacter violaceus ligand-gated ion channel expressed in Xenopus oocytes; assay type: cell-based

Row | SMILES | IC50 [2] [µM] | pKa [5] | inhibition (Oocyte [4]) [%] | other results
1 | NC(=O)/C=C/c1ccc(O)c(O)c1 | 347 |  |  | inhibition (Oocyte [1]): 51.6%
2 | O=C(O)/C=C/c1ccc2c(c1)OCO2 | 28.8 |  |  | inhibition (Oocyte [3]): 79.7%
3 | OC/C=C/c1ccc(O)c(O)c1 | 73.9 |  | 95.2 | 
4 | O=C(O)COc1ccccc1 | 53.3 | 3.2 | 98.5 | 
5 | COc1ccc2cc(C(=O)O)c(=O)oc2c1 | 168 |  | 96 | 
6 | O=C(O)C(=Cc1ccccc1)C(=O)O | 7940 | 3.5 | 25 | 
7 | O=C(O)C(=C/C=C/c1ccccc1)C(=O)O | 83.5 | 3.45 | 92.2 | 
8 | CCNC(=O)/C=C/c1ccc(O)c(O)c1 | 295 |  | 81.6 | inhibition (Oocyte [6]; 300 uM, in the assay text read “at 300 uM” for “at 100 uM”): inactive
9 | COc1ccc(/C=C/C(=O)O)cc1OC | 206 | 4.55 | 75.6 | 
10 | O=C(O)c1cc2ccccc2oc1=O [COUMARIN-3-CARBOXYLIC ACID] | 282 | 3.6 | 84 | 
11 | O=C(O)CCc1ccc(O)c(O)c1 [DIHYDROCAFFEIC ACID] | 86.8 | 4.3 | 90.5 | 
12 | CCOC(=O)/C=C/c1ccc(O)c(O)c1 [ETHYL CAFFEATE] | 246 |  | 91.8 | 
13 | COC(=O)/C=C/c1ccc(O)c(O)c1 [METHYLCAFFEATE] | 388 |  | 78 | 

The next lines start with results.

Row | IC50 [2] [µM] | pKa [5] | SMILES | inhibition (Oocyte [4]) [%] | other results
14 | 25.3 | 4.6 | O=C(O)/C=C/c1cccc(C(F)(F)F)c1 | 94.6 | 
15 | 13.7 | 4.8 | O=C(O)/C=C/c1cccc(Cl)c1 [3-CHLORO-CINNAMIC ACID] | 95 | 
16 | 61.4 | 4.45 | O=C(O)c1ccc2ccccc2c1 [BETA-NAPHTOIC ACID] | 96.4 | 
17 | 16.7 | 4.35 | O=C(O)/C=C/c1ccc(O)c(O)c1 [CAFFEIC ACID] | 93.8 | inhibition (Oocyte [6]; 100 uM): inactive; inhibition (Gloeobacter violaceus [7]): 15%; IC50 [8]: 420 µM; Ratio IC50 (Oocyte [9]): > 10; inhibition (Gloeobacter violaceus [10]): 15%; IC50 [11]: 506 µM; IC50 [12]: 24.1 µM; Ratio IC50 (Oocyte [13]): > 10; IC50 [14]: 945 µM; inhibition (Oocyte [15]): inactive; inhibition (Gloeobacter violaceus [16]): 80%; inhibition (Gloeobacter violaceus [17]): 15%; inhibition (Gloeobacter violaceus [18]): inactive; Ratio IC50 (Oocyte [19]): > 10
18 | 34.6 |  | O=C(O)/C=C/c1ccccc1 [CINNAMIC ACID] | 97.5 | 
19 | 9.59 |  | O=C(O)/C=C/c1ccc(O)cc1 [COUMARIC ACID] |  | inhibition (Oocyte [1]): 91.4%
20 | 13.5 |  | COc1ccc(/C=C/C(=O)O)cc1O [ISOFERULIC ACID] | 98.5 | 
